This is an account of results in paper PMC11974842 (bioRxiv, 2025).

The subject of one data set is Cia1. Conditions: via C-terminal tryptophan; ref [26]; cited from earlier work.
Data set [1] in a line: Melting temperature by Thermofluor. It counts as physicochemical, Homo sapiens. Conditions: R65W vs WT HsCia1. A general note: DSF heats the sample and reads unfolding from a dye or from intrinsic fluorescence.
Another data set has as its system HsCia2a. As to the kind of experiment: Affinity copurification of HsCia1 with HsCia2a. It counts as binding, Homo sapiens. Conditions: strep-tagged HsCia1 bait, HsCia2a prey. The procedure, abridged:
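Recombinant human Cia1, wild-type or R65A variant, carries the strep tag as bait. Human Cia2a is the prey. Copurified proteins are compared between the two bait forms. Uncropped gels, including input samples and controls, accompany the analysis.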

In another data set the test system is CtCia1-Cia2. As to the kind of experiment: Affinity copurification of ScMet18 with CtCia1-Cia2. Format: binding, Chaetomium thermophilum.

With Viperin: CIA client, the “binding to Cia1” value in the data set with Cia1 is recorded as “binds Cia1 via Viperin’s C-terminal tryptophan”. “Hs R65WCia1: human Cia1 pathogenic variant implicated in a fatal neuromuscular disorder”: the results for the “thermostability of HsCia1” value in data set [1] and in data set [1] (listed as R65W HsCia1) were “without impacting Cia1’s thermostability” and “did not affect the stability of HsCia1 in vitro”, respectively. The “interaction with HsCia2a” value with HsCia2a was “strongly disrupted”.

B1: ScMet18: S. cerevisiae Met18 with N-terminal His6-SUMO tag (protein)
chain: MTPDELNSAVVTFMANLNIDDSKANETASTVTDSIVHRSIKLLEVVVALKDYFLSENEVERKKALTCLTTILAKTPKDHLSKNECSVIFQFYQSKLDDQALAKEVLEGFAALAPMKYVSINEIAQLLRLLLDNYQQGQHLASTRLWPFKILRKIFDRFFVNGSSTEQVKRINDLFIETFLHVANGEKDPRNLLLSFALNKSITSSLQNVENFKEDLFDVLFCYFPITFKPPKHDPYKISNQDLKTALRSAITATPLFAEDAYSNLLDKLTASSPVVKNDTLLTLLECVRKFGGSSILENWTLLWNALKFEIMQNSEGNENTLLNPYNKDQQSDDVGQYTNYDACLKIINLMALQLYNFDKVSFEKFFTHVLDELKPNFKYEKDLKQTCQILSAIGSGNVEIFNKVISSTFPLFLINTSEVAKLKLLIMNFSFFVDSYIDLFGRTSKESLGTPVPNNKMAEYKDEIIMILSMALTRSSKAEVTIRTLSVIQFTKMIKMKGFLTPEEVSLIIQYFTEEILTDNNKNIYYACLEGLKTISEIYEDLVFEISLKKLLDLLPDCFEEKIRVNDEENIHIETILKIILDFTTSRHILVKESITFLATKLNRVAKISKSREYCFLLISTIYSLFNNNNQNENVLNEEDALALKNAIEPKLFEIITQESAIVSDNYNLTLLSNVLFFTNLKIPQAAHQEELDRYNELFISEGKIRILDTPNVLAISYAKILSALNKNCQFPQKFTVLFGTVQLLKKHAPRMTETEKLGYLELLLVLSNKFVSEKDVIGLFDWKDLSVINLEVMVWLTKGLIMQNSLESSEIAKKFIDLLSNEEIGSLVSKLFEVFVMDISSLKKFKGISWNNNVKILYKQKFFGDIFQTLVSNYKNTVDMTIKCNYLTALSLVLKHTPSQSVGPFINDLFPLLLQALDMPDPEVRVSALETLKDTTDKHHTLITEHVSTIVPLLLSLSLPHKYNSVSVRLIALQLLEMITTVVPLNYCLSYQDDVLSALIPVLSDKKRIIRKQCVDTRQVYYELGQIPFE
modifications: left off: His6, N-terminal, state not stated | SUMO, N-terminal, state not stated
In the case of B1, the “binding to CtCia1-Cia2” value in the data set on CtCia1-Cia2 is on record as “can bind to CtCia1-Cia2”.
